Vif imaging = HIV Vif inhibition | HEK293T cells, Vif self-association by quenched fluorescence, imaging, 24 h | hit rate 0.35% among 340,000 | inhibition, % at 7.49 µM; in the data active means inhibition above about 50%, passing the limit was not always enough
CASP6 VEID inh = inhibitors of human caspase-6 | hit rate 0.53% among 350,000 | AID 686996 | inhibition, % at 12.5 µM | purified caspase-6, Z-VEID-R110 cleavage fluorescence | P55212;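 active means mean inhibition across replicates at least about 35%, with every replicate also reaching that limit, limit read from the data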;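 further: 0% = median of neutral control wells and 100% = no fluorescence left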
Target sequence (P55212 24-179 limits assumed): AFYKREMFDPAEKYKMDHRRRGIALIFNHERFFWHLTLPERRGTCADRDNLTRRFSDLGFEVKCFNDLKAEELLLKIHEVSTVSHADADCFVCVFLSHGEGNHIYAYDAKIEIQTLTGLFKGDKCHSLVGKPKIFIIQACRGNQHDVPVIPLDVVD
Target sequence (P55212 194-293 limits assumed): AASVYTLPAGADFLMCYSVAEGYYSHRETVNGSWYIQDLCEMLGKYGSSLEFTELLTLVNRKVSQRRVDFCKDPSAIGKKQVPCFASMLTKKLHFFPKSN
T cell modulator = T cell immune modulation candidate. 2C CD8+ T cell-vesicle binding, flow cytometry; active compounds read low. response (vesicle binding), % at 7 µM. hit rate 0.068% among 330,000;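 active means response, share of CD8 T cells binding vesicles, and their 90th percentile fluorescence all below set limits, cut at about 80% in these data, passing the limit was not always enough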;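 further: values below 100% mean blocked vesicle binding to the CD8+ T cells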
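Assay system: 2C TCR transgenic mouse naive CD8+ T cells, MACS-purified | Read-out: CD8+ gate FL2 mean fluorescence as % of same-row positive control | Signal: High-throughput flow cytometry with anti-B7-1 and anti-CD8 staining | Timing: Binding step 1.5 h, 37 °C, antibody labelling 20 min, ice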
Myeloid diff 2 = myeloid differentiation induction; ER-HoxA9 myeloid progenitors, lysozyme-GFP differentiation, flow cytometry; AID 624256; hit rate 1% among 360,000; calls only at 10 µM;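 active means normalized GFP-positive differentiation at or above the plate's own cutoff, the solvent-only control mean plus 3 SD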;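 further: cells exposed to compound for four days before flow analysis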
The depositor's hits bear a star; ! = a repeat was not active. Compounds with a hit are over-represented: about 1.4% of the library has one in this group of screens.

What do the screens show for `COc1ccc(N2C(=O)C(=O)/C(=C(/O)c3ccc(C)cc3)C2c2cccnc2)cc1` (centres undefined)?
Vif imaging: 6; T cell modulator: 154; Myeloid diff 2: active

How did O=C(c1cccc(F)c1)N1CC[C@@H]2[C@@H](CO)Nc3ccc(-c4ccccc4)cc3[C@@H]21 do in these assays?
CASP6 VEID inh: -1

How did Cc1noc(C)c1NC(=O)Nc1ccc2c(c1)C(=O)N([C@@H](C)CO)C[C@@H](C)[C@H](CN(C)C(=O)Nc1ccc(C(F)(F)F)cc1)O2 do in these assays?
CASP6 VEID inh: 0

Results for O=C(CSc1ccsc1[N+](=O)[O-])N1CCN(c2ccc(Cl)cc2)CC1 ?
Vif imaging: -18; T cell modulator: 251; Myeloid diff 2: active

Results for Cc1cccn2c(=O)c3cc(C(=O)NC4CCCCC4C)n(C)c3nc12 (centres undefined) ?
Vif imaging: -7; CASP6 VEID inh: 2; T cell modulator: 103; Myeloid diff 2: active

What do the screens show for `CN1C(=O)c2cc(NC(=O)c3ccc(F)c(F)c3)ccc2OC[C@H]2O[C@H](CC(=O)N[C@H]3CCN(Cc4ccccc4)C3)CC[C@@H]21`?
CASP6 VEID inh: -4

What do the screens show for `Fc1ccccc1CNc1ccc(Cl)c(Cl)c1`?
Vif imaging: 55*; T cell modulator: 204; Myeloid diff 2: inactive

What do the screens show for `CN(c1cccc(NC(=O)c2ccc(Cl)c(S(=O)(=O)N3CCOCC3)c2)c1)S(C)(=O)=O`?
Vif imaging: -1; CASP6 VEID inh: -2; T cell modulator: 456; Myeloid diff 2: active

What do the screens show for `CC(C)(C)NCC(O)COc1ccccc1C1CCCC1` (centres undefined)?
Vif imaging: 52*; CASP6 VEID inh: -2; T cell modulator: 97; Myeloid diff 2: active

Results for COCCOC(=O)c1c(C)oc2ccc(NS(=O)(=O)c3cccs3)cc12 ?
Vif imaging: 0; CASP6 VEID inh: 5; T cell modulator: 347

How did CN(C)S(=O)(=O)c1cc(NC(=O)CSc2ncc(C(F)(F)F)cc2Cl)ccc1Cl do in these assays?
Vif imaging: -17; T cell modulator: 209; Myeloid diff 2: active

What do the screens show for `COc1ccc(S(=O)(=O)N(C)C[C@@H]2Oc3ccc(NC(=O)Nc4c(C)noc4C)cc3C(=O)N([C@@H](C)CO)C[C@@H]2C)cc1`?
CASP6 VEID inh: 1

What do the screens show for `CN(C)C(=O)c1cccc(-c2ccc(C3[C@H]4CNC[C@@H]3N4CC3CCCCC3)cc2)c1` (some centres undefined)?
CASP6 VEID inh: -10

How did Cc1ccc([N+](=O)[O-])cc1S(=O)(=O)Nc1ccc(C(=O)N2CCN(C(=O)c3ccco3)CC2)cc1 do in these assays?
Vif imaging: -5; CASP6 VEID inh: 54*; T cell modulator: 482; Myeloid diff 2: inactive

How did COc1cc(CN2CC3(CCN(C(=O)CN4CCOCC4)CC3)c3c(n(C)c4cc(OC)ccc34)[C@H]2CO)cc(OC)c1 do in these assays?
CASP6 VEID inh: -2

How did CC(C)(C)OC(=O)C[C@H]1C/C=C\C[C@H](CC(=O)N[C@H](CO)Cc2ccccc2)C(=O)N[C@H](Cc2ccccc2)COC1=O do in these assays?
Vif imaging: -3; CASP6 VEID inh: 3; T cell modulator: 342; Myeloid diff 2: inactive

What do the screens show for `Cc1cc2nc(Cl)c(Cl)nc2cc1C`?
Vif imaging: 67*; CASP6 VEID inh: 0; T cell modulator: 241; Myeloid diff 2: inactive

Results for CCS(=O)(=O)C1=NN2C(=N)/C(=C\c3ccc(OCCOc4cccc(OC)c4)c(OC)c3)C(=O)N=C2S1 ?
Vif imaging: -6; CASP6 VEID inh: 45*; T cell modulator: 168; Myeloid diff 2: inactive

What do the screens show for `Cc1ccc(CONC(=O)/N=C/N(C)C)cc1`?
Vif imaging: 63*; T cell modulator: 292; Myeloid diff 2: inactive

What do the screens show for `COc1ccc2c3c(n(C)c2c1)[C@H](CO)NCC31CCN(CC2CC2)CC1`?
CASP6 VEID inh: -1

What do the screens show for `C/C=C/c1ccc2c(c1)O[C@@H](CN(C)CC1CCOCC1)[C@H](C)CN([C@@H](C)CO)S2(=O)=O`?
CASP6 VEID inh: 0

Results for Cc1cc(C)cc(OCc2ccc(C(=O)NN)o2)c1 ?
Vif imaging: -5; CASP6 VEID inh: -1; T cell modulator: 144; Myeloid diff 2: active

Results for CC[C@H]1c2[nH]c3ccccc3c2C[C@@H]2C(=O)N(c3ccc(F)cc3)C(=O)N21 ?
Vif imaging: -16; CASP6 VEID inh: 2; T cell modulator: 442; Myeloid diff 2: active

How did CCCC(=O)Nc1ccc2c(c1)C(=O)N(C)[C@H]1CC[C@@H](CC(=O)NCC3CCCCC3)O[C@@H]1CO2 do in these assays?
CASP6 VEID inh: 0

How did Cc1cc(N2C(=O)C(O)=C(C(=O)c3cc4ccccc4o3)C2c2ccc(Br)cc2)no1 (centres undefined) do in these assays?
Vif imaging: 2; CASP6 VEID inh: 48*; T cell modulator: 372; Myeloid diff 2: inconclusive

How did N#C/C(=C(/O)COC(=O)c1ccc(C#N)cc1)c1nc2ccccc2s1 do in these assays?
Vif imaging: -36; CASP6 VEID inh: -2; T cell modulator: 126; Myeloid diff 2: active

How did O=C1CN(C(=O)c2ccc(F)cc2)c2ccccc2N1 do in these assays?
Vif imaging: -3; CASP6 VEID inh: 0; T cell modulator: 26*; Myeloid diff 2: inactive

Results for C=CCn1c(N2CCN(c3ccc(OC)cc3)CC2)nc2c1c(=O)n(C)c(=O)n2C ?
Vif imaging: -3; CASP6 VEID inh: 9; T cell modulator: 164; Myeloid diff 2: inactive

Results for COC(=O)C1=CN(c2ccc3c(c2)OCO3)C(N)=C(C#N)C1c1ccccc1 (centres undefined) ?
CASP6 VEID inh: 6; Myeloid diff 2: active

What do the screens show for `CN1CCCN(C(=O)Cc2c(Cl)cccc2Cl)c2nc3ccccc3nc21`?
Vif imaging: -6; T cell modulator: 178; Myeloid diff 2: active

How did CC(C)C(=O)NCCc1nc(-c2ccccc2Cl)no1 do in these assays?
Vif imaging: 83*; CASP6 VEID inh: 3; T cell modulator: 686; Myeloid diff 2: inactive

What do the screens show for `CCN(CC)c1ccc2c(Cl)c(Br)c(=O)oc2c1`?
Vif imaging: inconclusive; T cell modulator: 739; Myeloid diff 2: active

What do the screens show for `CC(NC(=O)Cc1ccc(F)cc1)c1ccccc1` (centres undefined)?
Vif imaging: 15; T cell modulator: 64*; Myeloid diff 2: inactive

Results for Cc1noc(C)c1NC(=O)Nc1ccc2c(c1)C(=O)N([C@H](C)CO)C[C@@H](C)[C@@H](CN(C)C(=O)Nc1ccc(F)cc1)O2 ?
CASP6 VEID inh: 1

How did CO[C@H]1CN(C)C(=O)c2ccc(NC(C)=O)cc2OC[C@H](C)N(C(=O)CN2CCOCC2)C[C@@H]1C do in these assays?
CASP6 VEID inh: 0

How did CC(C)NC1CCC(Nc2ccnc3cc(Cl)ccc23)CC1 (centres undefined) do in these assays?
Vif imaging: -6; CASP6 VEID inh: -14; Myeloid diff 2: active

High-throughput results: PubChem, several laboratories
